Source: ChEMBL document CHEMBL4382263, “Spirostaphylotrichin X from a Marine-Derived Fungus as an Anti-influenza Agent Targeting RNA Polymerase PB2” (J Nat Prod, 2018)
Calls of active or inactive are those of the source. The rule behind the calls is not given here.

Assays:
[1] = tested on: Influenza A virus (A/Puerto Rico/8/1934(H1N1)); assay: Inhibition of RNA-dependent RNA polymerase in Influenza A virus (A/PR/8/34(H1N1)) infected in human 293T cells assessed as reduction in viral RNA level at 10 uM measured at 3 and 6 hrs post infection by RT-PCR method; type: cell-based
Cynodon dactylon = assay: Inhibition of seed germination in Cynodon dactylon at 100 ug/ml after 7 days; type: functional, organism-based
Summary of the method: (§1)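 Ten surface-sterilised seeds per well on agar. Test solution at 100 μg/mL in 5% EtOH added; three wells per sample. Incubated at 20 °C, 12:12 h photoperiod, 7 days; germination scored.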

Arabidopsis thaliana = assay: Inhibition of seed germination in Arabidopsis thaliana at 100 ug/ml after 7 days; type: functional, organism-based; summary of the method: as §1
ACHN = assay: Cytotoxicity against human ACHN cells by MTT assay; type: functional, cell-based
786-0 = assay: Cytotoxicity against human 786-O cells by MTT assay; type: functional, cell-based
OS-RC-2 = assay: Cytotoxicity against human OS-RC2 cells by MTT assay; type: functional, cell-based
HepG2 = assay: Cytotoxicity against human HepG2 cells by MTT assay; type: functional, cell-based
SGC-7901 = assay: Cytotoxicity against human SGC7901 cells by MTT assay; type: functional, cell-based
Escherichia coli = assay: Antibacterial activity against Escherichia coli ATCC 25922; type: functional
Staphylococcus aureus = assay: Antibacterial activity against Staphylococcus aureus subsp. aureus Rosenbach ATCC 25923; type: functional
[2] = tested on: Erysipelothrix rhusiopathiae; assay: Antibacterial activity against Erysipelothrix rhusiopathiae ATCC 19414; type: functional
[3] = Antibacterial activity against Pasteurella multocida subsp. multocida ATCC 43137; type: functional
Influenza A virus [4] = assay: Antiviral activity against Influenza A virus (A/PR/8/34(H1N1)) infected in MDCK cells assessed as reduction in virus-induced cytopathic effect by MTT assay; type: functional, organism-based; settings: A/Puerto Rico/8/1934(H1N1)
Summary of the method: (§2)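 MTT-based cytopathic-effect reduction assay in MDCK cells. Run in triplicate; IC50 reported as mean ± SD.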

[5] = biological target: Polymerase basic protein 2 (Influenza A virus (strain A/Puerto Rico/8/1934 H1N1), UniProt P03428); assay: Binding affinity to Influenza A virus RNA polymerase PB2 by SPR assay
Summary of the method: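 PB2-cap protein (0.5 μM) immobilised on CM5 chip at pH 5.0. Compound injected at 7.8–125 nM for 180 s at 50 μL/min, 25 °C; chip regenerated with 50 mM NaOH. KD from fitted sensorgrams; reference compound included.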

Influenza A virus H3N2 = assay: Antiviral activity against Influenza A virus (A/Aichi/2/68(H3N2)) infected in MDCK cells assessed as reduction in virus-induced cytopathic effect by MTT assay; type: functional, organism-based; settings: A/Aichi/2/1968(H3N2); summary of the method: as §2
[6] = Cytotoxicity against MDCK cells by MTT assay; type: cell-based, Canis lupus familiaris; settings: dog
Summary of the method: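 MDCK viability measured by MTT at concentrations up to 200 μM. Run in triplicate; CC50 reported.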

Influenza A virus [7] = assay: Antiviral activity against Influenza A virus (A/FM-1/1/47(H1N1)) infected in MDCK cells assessed as reduction in virus-induced cytopathic effect by MTT assay; type: functional, organism-based; settings: A/Fort Monmouth/1/1947(H1N1); summary of the method: as §2
Influenza A virus [8] = assay: Antiviral activity against Influenza A virus isolate 690 (H3) infected in MDCK cells assessed as reduction in virus-induced cytopathic effect by MTT assay; type: functional, organism-based; summary of the method: as §2
Influenza A virus [9] = assay: Antiviral activity against Influenza A virus (A/PR/8/34(H1N1)) infected in MDCK cells assessed as reduction in plaque formation after 72 hrs by crystal violet staining based assay; type: functional, organism-based; settings: A/Puerto Rico/8/1934(H1N1)
Summary of the method: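 MDCK monolayers infected with PR8 at MOI 0.005 for 1 h at 37 °C. Overlay of serum-free MEM with serially diluted compound, 2% microcrystalline cellulose and 1.5 μg/mL trypsin. After 72 h, cells fixed and stained with 4% paraformaldehyde/2% crystal violet for 20 min; plaques assessed.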

Influenza A virus [10] = assay: Antiviral activity against Influenza A virus (A/PR/8/34(H1N1)) infected in MDCK cells assessed as reduction in viral NP protein expression after 24 hrs by DAPI staining based fluorescence microscopic method; type: functional, organism-based; settings: A/Puerto Rico/8/1934(H1N1)
Summary of the method: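 MDCK cells infected at MOI 0.01 for 1 h, then given increasing concentrations for 24 h. Fixed in 4% paraformaldehyde and blocked with 3% BSA. Stained with anti-NP (1:200, overnight, 4 °C), then FITC secondary (4 h, RT); DAPI nuclear stain; fluorescence microscopy.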

Influenza A virus [11] = assay: Antiviral activity against Influenza A virus (A/PR/8/34(H1N1)) infected in MDCK cells assessed as reduction in viral HA mRNA expression after 24 hrs by qRT-PCR method; type: functional, organism-based; settings: A/Puerto Rico/8/1934(H1N1)
Summary of the method: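 Infected MDCK cells treated with a concentration series for 24 h. Total RNA reverse-transcribed; viral HA mRNA quantified by qRT-PCR with GAPDH as internal control. Triplicate, mean ± SD.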

Influenza A virus [12] = assay: Antiviral activity against Influenza A virus (A/PR/8/34(H1N1)) infected in MDCK cells assessed as reduction in viral NP protein expression after 24 hrs by Western blot method; type: functional, organism-based; settings: A/Puerto Rico/8/1934(H1N1)
Summary of the method: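 MDCK monolayers infected with PR8 at MOI 0.01 for 1 h at 37 °C, then given serial dilutions. At 24 h, lysates equalised for protein and run on 10% SDS-PAGE. NP detected with anti-NP (1:1000) and HRP secondary, β-actin as loading control; ECL read-out.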

Influenza A virus [13] = assay: Antiviral activity against Influenza A virus (A/PR/8/34(H1N1)) infected in MDCK cells assessed as reduction in virus-induced cytopathic effect pretreated with virus for 30 mins followed by viral infection incubated for 30 mins and measured after 48 hrs by MTT assay; type: functional, organism-based; settings: A/Puerto Rico/8/1934(H1N1)
Summary of the method: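 Preinfection: PR8 (MOI 0.01) mixed with compound for 30 min at 37 °C, then added to MDCK cells for 30 min. Medium replaced with fresh medium containing 1 μg/mL TPCK-trypsin. Viability by MTT after a further 48 h.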

Influenza A virus [14] = assay: Antiviral activity against Influenza A virus (A/PR/8/34(H1N1)) infected in MDCK cells assessed as reduction in virus-induced cytopathic effect treated post viral infection for 1 hr and measured after 48 hrs by MTT assay; type: functional, organism-based; settings: A/Puerto Rico/8/1934(H1N1)
Summary of the method: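 Postinfection: infected MDCK cells given increasing concentrations for 1 h at 37 °C, then medium replaced. Viability by MTT after a further 48 h.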

Influenza A virus [15] = assay: Antiviral activity against Influenza A virus (A/PR/8/34(H1N1)) infected in MDCK cells assessed as reduction in virus-induced cytopathic effect co-treated with viral infection for 30 mins and measured after 48 hrs by MTT assay; type: functional, organism-based; settings: A/Puerto Rico/8/1934(H1N1)
Summary of the method: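 Entire-infection: virus–compound mixture (PR8, MOI 0.01, 30 min at 37 °C) added to MDCK cells. Unabsorbed virus removed; fresh medium with 1 μg/mL TPCK-trypsin plus compound added. Viability by MTT after 48 h.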

[16] = biological target: Hemagglutinin (Influenza A virus (A/Puerto Rico/8/1934(H1N1))) (UniProt P03452); assay: Inhibition of Influenza A virus (A/PR/8/34(H1N1)) HA-mediated chicken erythrocytes hemagglutination preincubated for 30 mins followed by erythrocytes addition and measured for 1 hr
Summary of the method: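 Twofold serial compound dilutions mixed with PR8 at different titres for 30 min at RT. 0.5% chicken erythrocytes added; read after 1 h at 37 °C. Virus diluent without compound as negative control, PBS as blank.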

[17] = biological target: Neuraminidase (Influenza A virus (A/Puerto Rico/8/1934(H1N1))) (UniProt P03468); assay: Inhibition of Influenza A virus (A/PR/8/34(H1N1)) NA assessed as reduction in viral particle release using 2-(4-methylumbelliferyl)-alpha-D-N-acetylneuraminic acid sodium as substrate preincubated for 30 mins followed by substrate addition and measured for 1 hr by fluorescence assay
Summary of the method: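 PR8 in reaction buffer mixed with twofold-diluted compound for 30 min at 37 °C. 20 μM MUNANA substrate added for 1 h at 37 °C; stopped with 14 mM NaOH. 4-MU fluorescence read at ex 340/em 440 nm.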

Influenza A virus [18] = assay: Antiviral activity against Influenza A virus (A/PR/8/34(H1N1)) infected in MDCK cells assessed as reduction in viral NP production at 10 uM measured 10 hrs post infection by Western blot analysis; type: functional, organism-based; settings: Influenza A virus (A/Puerto Rico/8/1934(H1N1))
Summary of the method: (§3)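 Compound added to PR8-infected MDCK cells at defined time points covering the first replication cycle. At 10 h postinfection, NP measured by Western blot and HA mRNA by quantitative RT-PCR.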

Influenza A virus [19] = assay: Antiviral activity against Influenza A virus (A/PR/8/34(H1N1)) infected in MDCK cells assessed as reduction in viral HA mRNA level at 10 uM measured 10 hrs post infection by qRT-PCR analysis; type: functional, organism-based; settings: Influenza A virus (A/Puerto Rico/8/1934(H1N1)); summary of the method: as §3
[20] = biological target: Polymerase basic protein 2 (Influenza A virus (strain A/Puerto Rico/8/1934 H1N1)) (UniProt P03428); assay: Inhibition of fluorescently-labeled m7GTP binding to Influenza A virus RNA polymerase PB2 preincubated for 15 mins followed by m7GTP addition measured after 1 hr by HTRF assay
Summary of the method: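 PB2 protein preincubated with compound at different concentrations for 15 min at RT. Premixed fluorescent probe (m7GTP cap analogue) added; HTRF read after 1 h. Three independent experiments, mean ± SD.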

Polymerase basic protein 2, sequence (P03428 whole entry): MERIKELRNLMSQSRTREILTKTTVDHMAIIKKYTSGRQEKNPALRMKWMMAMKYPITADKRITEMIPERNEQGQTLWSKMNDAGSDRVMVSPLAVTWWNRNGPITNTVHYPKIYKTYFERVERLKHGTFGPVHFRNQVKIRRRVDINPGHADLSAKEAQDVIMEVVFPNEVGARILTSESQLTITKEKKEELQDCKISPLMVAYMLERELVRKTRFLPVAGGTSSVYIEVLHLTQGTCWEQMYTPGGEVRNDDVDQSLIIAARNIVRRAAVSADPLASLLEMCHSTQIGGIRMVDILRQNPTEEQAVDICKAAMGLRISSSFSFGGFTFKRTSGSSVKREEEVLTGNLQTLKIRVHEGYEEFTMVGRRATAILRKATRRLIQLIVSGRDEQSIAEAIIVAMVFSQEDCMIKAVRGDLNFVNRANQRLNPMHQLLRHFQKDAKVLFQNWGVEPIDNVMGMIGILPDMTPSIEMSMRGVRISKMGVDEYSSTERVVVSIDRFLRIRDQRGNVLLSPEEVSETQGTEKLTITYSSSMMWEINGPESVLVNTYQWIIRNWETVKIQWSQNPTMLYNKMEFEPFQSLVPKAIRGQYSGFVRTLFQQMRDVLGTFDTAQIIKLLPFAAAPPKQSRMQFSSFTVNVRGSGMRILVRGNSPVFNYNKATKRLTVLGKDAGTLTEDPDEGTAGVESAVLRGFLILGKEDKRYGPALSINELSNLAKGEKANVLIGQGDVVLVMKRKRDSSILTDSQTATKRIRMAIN
Hemagglutinin (Influenza A virus (A/Puerto Rico/8/1934(H1N1))), sequence (P03452 whole entry): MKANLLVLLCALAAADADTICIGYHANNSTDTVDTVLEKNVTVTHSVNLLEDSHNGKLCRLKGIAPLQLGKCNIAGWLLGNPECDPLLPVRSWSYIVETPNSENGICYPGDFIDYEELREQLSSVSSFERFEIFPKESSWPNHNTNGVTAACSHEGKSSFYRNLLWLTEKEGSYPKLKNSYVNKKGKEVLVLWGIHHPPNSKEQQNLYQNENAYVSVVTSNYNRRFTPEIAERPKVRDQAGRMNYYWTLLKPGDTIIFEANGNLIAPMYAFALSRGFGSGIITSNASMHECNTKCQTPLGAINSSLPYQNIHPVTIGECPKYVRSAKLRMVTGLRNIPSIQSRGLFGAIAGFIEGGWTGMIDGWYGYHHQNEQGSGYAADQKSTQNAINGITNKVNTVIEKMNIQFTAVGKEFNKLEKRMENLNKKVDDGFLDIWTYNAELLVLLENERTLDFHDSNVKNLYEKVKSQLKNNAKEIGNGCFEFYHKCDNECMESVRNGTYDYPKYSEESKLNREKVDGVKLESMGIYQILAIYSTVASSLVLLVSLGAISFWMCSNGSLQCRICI
Neuraminidase (Influenza A virus (A/Puerto Rico/8/1934(H1N1))), sequence (P03468 whole entry): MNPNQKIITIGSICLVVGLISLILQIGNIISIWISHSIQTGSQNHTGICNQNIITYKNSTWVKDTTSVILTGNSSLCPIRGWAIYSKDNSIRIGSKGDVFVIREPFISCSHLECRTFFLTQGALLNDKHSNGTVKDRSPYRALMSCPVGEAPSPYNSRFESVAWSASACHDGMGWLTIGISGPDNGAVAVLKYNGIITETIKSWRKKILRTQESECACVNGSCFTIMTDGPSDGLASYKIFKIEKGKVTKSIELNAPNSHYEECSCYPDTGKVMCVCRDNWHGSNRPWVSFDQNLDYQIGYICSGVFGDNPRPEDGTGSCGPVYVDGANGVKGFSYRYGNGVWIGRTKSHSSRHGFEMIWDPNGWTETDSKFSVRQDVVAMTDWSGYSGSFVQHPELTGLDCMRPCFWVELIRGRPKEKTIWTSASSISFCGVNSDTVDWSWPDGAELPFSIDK
Polymerase basic protein 2 (Influenza A virus (strain A/Puerto Rico/8/1934 H1N1)), sequence (P03428 whole entry, looked up): as the sequence (P03428 whole entry) above

CCC(CC)[C@H](NC(C)=O)[C@@H]1[C@H](O)[C@@H](C(=O)O)C[C@H]1NC(=N)N
inhibition [1]: inactive

C=C1[C@H](O)[C@@]2(C(=O)N1OC)/C(=C\CC)C=CC(=O)[C@H]2O
inhibition (Cynodon dactylon): inactive | inhibition (Arabidopsis thaliana): inactive | IC50 (ACHN): > 50 µM | IC50 (786-0): > 50 µM | IC50 (OS-RC-2): > 50 µM | IC50 (HepG2): > 50 µM | IC50 (SGC-7901): > 50 µM | MIC (Escherichia coli): > 100 µg/mL | MIC (Staphylococcus aureus): > 100 µg/mL | MIC [2]: > 100 µg/mL | MIC [3]: > 100 µg/mL | IC50 (Influenza A virus [4]): 21 µM

O=c1oc2cc(O)cc(O)c2c2ccccc12
Kd [5]: 3.6 µM

CC/C=C1/C=CC(=O)[C@@H](O)[C@]12C(=O)N(OC)[C@@](C)(OC)[C@@H]2O
inhibition (Cynodon dactylon): inactive | inhibition (Arabidopsis thaliana): inactive | IC50 (ACHN): > 50 µM | IC50 (786-0): > 50 µM | IC50 (OS-RC-2): > 50 µM | IC50 (HepG2): > 50 µM | IC50 (SGC-7901): > 50 µM | MIC (Escherichia coli): > 100 µg/mL | MIC (Staphylococcus aureus): > 100 µg/mL | MIC [2]: > 100 µg/mL | MIC [3]: > 100 µg/mL | IC50 (Influenza A virus H3N2): 4.1 µM | CC50 [6]: > 200 µM | IC50 (Influenza A virus [7]): 5.5 µM | IC50 (Influenza A virus [4]): 1.6 µM | IC50 (Influenza A virus [8]): 1.7 µM | Activity (Influenza A virus [9]): Dose-dependent effect | Activity (Influenza A virus [10]): Dose-dependent effect | Activity (Influenza A virus [11]): Dose-dependent effect | Activity (Influenza A virus [12]): Dose-dependent effect | Activity (Influenza A virus [13]): inactive | Activity (Influenza A virus [14]): Active | Activity (Influenza A virus [15]): Active | inhibition [16]: inactive | inhibition [17]: inactive | Activity (Influenza A virus [18]): Active | Activity (Influenza A virus [19]): Active | inhibition [1]: Active | inhibition [20]: Dose-dependent effect | Kd [5]: 0.077 µM
